Among the data in ChEMBL document CHEMBL1148739, “Microwave-assisted ring opening of epoxides: a general route to the synthesis of 1-aminopropan-2-ols with anti malaria parasite activities” (J Med Chem, 2007) are IC50 and Activity values, retold here.

Experiment [1] deals with Plasmodium falciparum. In words: Antimalarial activity against Plasmodium falciparum FCR3 after 72 hrs. Format: functional, organism-based. The note with it: FCR3, 72 h. A digest of the protocol: (§1)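 P. falciparum in continuous culture in 5% O+ erythrocytes, RPMI-1640 with 25 mM HEPES, 0.5% albumax, 2 mM L-glutamine, gentamicin; 37 °C, 5% CO2/5% O2/90% N2; sorbitol-synchronized. Ring stages seeded at 0.05% parasitemia, 1.5% hematocrit; 72 h with threefold serial dilutions from 100 µM. HRPII accumulation after freeze-thaw lysis read as percent of untreated controls; duplicates; IC50 from 72 h HRPII production.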

In experiment [2] the test system is Plasmodium falciparum. Briefly: Antimalarial activity against Plasmodium falciparum 3D7 after 72 hrs. Format: functional, organism-based. The note with it: 3D7, 72 h. The essentials: as §1
In a further experiment the test system is MONO-MAC-6. Briefly: Effect on cell viability in human MONO-MAC-6 cells at 100 uM after 24 hrs. Format: functional, cell-based. A digest of the protocol:
(§2)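 Cell lines kept at 37 °C in RPMI 1640 with L-glutamine and 10% fetal calf serum under 5% humidified CO2. Cell suspension (25 cells/µL) exposed to 100 µM compound for 24 h (one cell cycle) at 37 °C. Viability by Trypan Blue dye uptake; duplicates.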

The next experiment has as its system Jurkat. In words: Effect on cell viability in human Jurkat lymphoblastoid cells at 100 uM after 24 hrs. Format: functional, cell-based. A digest of the protocol: as §2
Another experiment deals with NALM-6. Briefly: Effect on cell viability in human NALM6 cells at 100 uM after 24 hrs. Format: functional, cell-based. The essentials: as §2
The target of experiment [3] is T1, Aquaglyceroporin (Plasmodium falciparum) (UniProt Q8II36).
T1 sequence (whole entry): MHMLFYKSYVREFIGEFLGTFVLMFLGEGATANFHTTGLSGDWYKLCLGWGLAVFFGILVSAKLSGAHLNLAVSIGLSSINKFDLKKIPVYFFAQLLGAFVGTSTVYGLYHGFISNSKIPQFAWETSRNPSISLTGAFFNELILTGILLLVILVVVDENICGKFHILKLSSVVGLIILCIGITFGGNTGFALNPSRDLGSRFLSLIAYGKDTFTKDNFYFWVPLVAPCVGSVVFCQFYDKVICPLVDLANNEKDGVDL
In words: Inhibition of Plasmodium falciparum AQP expressed in BY4742-deltafpsl cells at 100 uM after 48 hrs. Format: cell-based. A digest of the protocol:
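BY4742Δfps1 yeast expressing PfAQP grown in 20 mM MES-buffered (pH 5.5) minimal YNB with 3% glucose, 0.1% proline, with or without 50 mM methylamine hydrochloride; compound at 100 µM, untreated cells as controls.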

pIC50: −log10 of the molar value. Calls of active or inactive are those of the source. The rule behind the calls is not given here.

As for `OC(COCc1ccccc1)CN1CCNCC1` (stereo not drawn), the pIC50 (commonly −log10 of the IC50, conventionally taken in molar units) in the experiment with Plasmodium falciparum [1] was 4.90.
For the compound `CCN1CCCC1CNCC(O)COCc1ccccc1` (stereo not drawn), the negative-log IC50 (pIC50) with Plasmodium falciparum [1] was 4.80; in the experiment with Plasmodium falciparum [2], 4.49.
Take `CN(Cc1ccccc1)CC(O)CCl` (stereo not drawn): the outcome in the experiment with MONO-MAC-6, in the experiment with Jurkat and in the experiment with NALM-6 was inactive. Besides, the figures for the pIC50 in the experiment on Plasmodium falciparum [1] and in the experiment on Plasmodium falciparum [2] were 4.51 and 4.81, respectively.
For `OC(COCc1ccccc1)CN1CCCC1` (stereo not drawn), the pIC50 with Plasmodium falciparum [1] is 4.69.
As for `CCN(CC)CC(O)COCc1ccccc1` (stereo not drawn), in the experiment with Plasmodium falciparum [1], the pIC50 is 4.55.
`CC(C)(C)NCC(O)COCc1ccccc1` (stereo not drawn): the pIC50 in the experiment with Plasmodium falciparum [1] is 4.90.
For the compound `OC(CNCC1CC1)COCc1ccccc1` (stereo not drawn), the pIC50 in the experiment with Plasmodium falciparum [1] is 5.08. Also, in experiment [3], the result was inactive.
As for `C=CCNCC(O)CCl` (stereo not drawn), the pIC50 in the experiment with Plasmodium falciparum [1] was 4.62.
Compound `OC(CNCCc1cccs1)COCc1ccccc1` (stereo not drawn) had a pIC50 in the experiment with Plasmodium falciparum [1] of 5.92.
Turning to `CN(Cc1ccccc1)CC(O)COCc1ccccc1` (stereo not drawn), the pIC50 was 5.70 in the experiment on Plasmodium falciparum [1] and 4.33 in the experiment on Plasmodium falciparum [2]. In addition, the result in experiment [3] was inactive.
Turning to `OC(CNC1CCCC1)COCc1ccccc1` (stereo not drawn), the pIC50 in the experiment on Plasmodium falciparum [1] is 4.99; with Plasmodium falciparum [2], 4.82.
With `O[C@@H](CNC1CCCC1)COCc1ccccc1`, the pIC50 in the experiment on Plasmodium falciparum [1] is 5.23; with Plasmodium falciparum [2] it was 5.29.
Regarding `OC(CCl)CN1CCNCC1` (stereo not drawn), the result in the experiment with MONO-MAC-6, in the experiment on Jurkat and in the experiment on NALM-6 was inactive. Also, the pIC50 in the experiment with Plasmodium falciparum [1] was 4.41; with Plasmodium falciparum [2] it was 4.18.
As for `CN(Cc1ccccc1)CC(O)CSCc1ccccc1` (stereo not drawn), the outcome in the experiment on MONO-MAC-6, in the experiment on Jurkat and with NALM-6 was inactive. Further, the pIC50 in the experiment on Plasmodium falciparum [1] is 4.79; with Plasmodium falciparum [2] it was 5.03.
In the experiment with Plasmodium falciparum [1], `OC(CNC1CCC1)COCc1ccccc1` (stereo not drawn) showed a pIC50 of 4.82.
In the case of `O[C@H](CNC1CCCC1)COCc1ccccc1`, the pIC50 in the experiment with Plasmodium falciparum [1] was 5.34; with Plasmodium falciparum [2] it was 5.41.
`CCN(Cc1ccccc1)CC(O)COCc1ccccc1` (stereo not drawn) gave a negative-log IC50 (pIC50) in the experiment on Plasmodium falciparum [1] of 6.15. Moreover, the outcome in experiment [3] was inactive.
Take `CCN(Cc1ccccc1)CC(O)CN(C)Cc1ccccc1` (stereo not drawn): the result (in the experiment with MONO-MAC-6; in the experiment with Jurkat; with NALM-6; in experiment [3]) was inactive. Besides, the pIC50 is 5.11 in the experiment with Plasmodium falciparum [1] and 5.43 with Plasmodium falciparum [2].
Regarding `OC(CNCC1CCCO1)COCc1ccccc1` (stereo not drawn), the pIC50 with Plasmodium falciparum [1] was 5.11.
For `CN(Cc1ccccc1)CC(O)CNCc1ccccc1` (stereo not drawn), the negative-log IC50 (pIC50) was 4.38 in the experiment on Plasmodium falciparum [1] and 4.81 in the experiment on Plasmodium falciparum [2].
In the case of `CN(Cc1ccccc1)CC(O)CN(C)Cc1ccccc1`, the pIC50 with Plasmodium falciparum [1] and in the experiment on Plasmodium falciparum [2] was 4.36 each time.
For the compound `OC(CNCc1cccs1)COCc1ccccc1` (stereo not drawn), the outcome (in the experiment with MONO-MAC-6; in the experiment with Jurkat; in the experiment on NALM-6; in experiment [3]) was inactive. In addition, the pIC50 with Plasmodium falciparum [1] was 5.24; in the experiment with Plasmodium falciparum [2] it was 5.01.
For `OC(CNc1ccccn1)COCc1ccccc1` (stereo not drawn), the pIC50 with Plasmodium falciparum [1] is 4.51.
`OC(CNCc1ccccc1)COCc1ccccc1` (stereo not drawn) gave a negative-log IC50 (pIC50) in the experiment on Plasmodium falciparum [1] of 4.90. The result in experiment [3] was inactive.
For `OC(CNCc1ccco1)COCc1ccccc1` (stereo not drawn), the negative logarithm of the IC50 (pIC50) in the experiment on Plasmodium falciparum [1] is 5.47.
